How the values were obtained:
[1] = Antiproliferative activity against human NCI/ADR-RES cells after 48 hrs by SRB assay; type: functional
Method in brief: (§1)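 Cells grown in RPMI 1640 with 5% FBS, with penicillin/streptomycin in experimental cultures. Exposed in triplicate to 0.25, 2.5, 25 and 250 µg/mL in DMSO/RPMI for 48 h at 37 °C under 5% CO2. Plates were TCA-fixed before (T0) and after treatment, then stained with sulforhodamine B and read at 540 nm. GI50 was obtained by non-linear regression against untreated growth. Doxorubicin served as positive control.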

[2] = Cell cycle arrest in human 786-0 cells assessed as accumulation at sub-G1 phase at 12.5 uM after 24 hrs by propidium iodide staining-based flow cytometry (Rvb=3.7+/-0.9%); type: functional
Method in brief: (§2)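 786-0 cells seeded at 3×10^4 cells/mL and grown 24 h, then serum-starved 24 h to synchronise. Treated in DMSO/RPMI for 24 h alongside DMSO vehicle and colchicine control. 1×10^5 cells in PBS were stained with propidium iodide for 20 min in the dark at room temperature, then analysed by flow cytometry. Results are mean ± standard error % cells from three experiments in triplicate; ANOVA/Tukey.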

[3] = Cytotoxicity against African green monkey Vero cells after 48 hrs by SRB assay; type: toxicity, cell-based; conditions: chlorocebus sabaeus
Method in brief: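 Vero (ATCC CCL81) cells grown in DMEM with 10% FBS and gentamicin at 37°C, 5% CO2. Cells exposed in triplicate to 1000, 500, 100, 10, 1 and 0.1 µg/mL, with untreated cells as control. Viability read by sulforhodamine B colorimetry. CC50 is the concentration giving 50% cytotoxicity.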

786-0 [4] = assay: Induction of apoptosis in human 786-0 cells assessed as late apoptotic or necrotic cells at 25 uM after 15 hrs by 7-AAD staining based flow cytometry; type: functional
Method in brief: (§3)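 786-0 cells seeded at 3×10^4 cells/mL and grown 24 h at 37 °C under 5% CO2. Exposed to 25 µM in DMSO/RPMI for 15, 18 or 24 h against DMSO vehicle. Results are mean ± standard error from three experiments in triplicate.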

[5] = Cell cycle arrest in human 786-0 cells assessed as accumulation at sub-G1 phase at 6.25 uM after 24 hrs by propidium iodide staining-based flow cytometry (Rvb=3.7+/-0.9%); type: functional; method in brief: as §2
[6] = Cell cycle arrest in human 786-0 cells assessed as accumulation at S phase at 12.5 uM after 24 hrs by propidium iodide staining-based flow cytometry (Rvb=12.6+/-0.7%); type: functional; method in brief: as §2
[7] = Cell cycle arrest in human 786-0 cells assessed as accumulation at G2/M phase at 6.25 uM after 24 hrs by propidium iodide staining-based flow cytometry (Rvb=36.5+/-1.1%); type: functional; method in brief: as §2
[8] = Cell cycle arrest in human 786-0 cells assessed as accumulation at G1 phase at 12.5 uM after 24 hrs by propidium iodide staining-based flow cytometry (Rvb=47.1+/-1%); type: functional; method in brief: as §2
[9] = Antiproliferative activity against human 786-0 cells after 48 hrs by SRB assay; type: functional; conditions: 786-0, 48 h; method in brief: as §1
786-0 [10] = assay: Induction of apoptosis in human 786-0 cells assessed as necrotic cells at 25 uM after 24 hrs by Annexin V/7-AAD staining based flow cytometry; type: functional; method in brief: as §3
Human alphaherpesvirus 1 = assay: Antiviral activity against Herpes simplex type I KOS; type: functional; conditions: Human alphaherpesvirus 1, KOS
[11] = Antiproliferative activity against human MCF7 cells after 48 hrs by SRB assay; type: functional; conditions: MCF7, 48 h; method in brief: as §1
[12] = Antiproliferative activity against human NCI-H460 cells after 48 hrs by SRB assay; type: functional; conditions: NCI-H460, 48 h; method in brief: as §1
[13] = Antiproliferative activity against human HT-29 cells after 48 hrs by SRB assay; type: functional; conditions: HT-29, 48 h; method in brief: as §1
786-0 [14] = assay: Induction of apoptosis in human 786-0 cells assessed as late apoptotic or necrotic cells at 25 uM after 18 hrs by 7-AAD staining based flow cytometry; type: functional; method in brief: as §3
[15] = Antiproliferative activity against human OVCAR3 cells after 48 hrs by SRB assay; type: functional; conditions: OVCAR-3, 48 h; method in brief: as §1
[16] = Selectivity index, ratio of CC50 for Herpes simplex type I KOS infected African green monkey Vero cells to EC50 for Herpes simplex virus type 1 KOS; type: toxicity, cell-based; conditions: Herpes simplex virus type 1 KOS infected Vero cells, read-out: Ratio CC50/EC50
Method in brief: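 SI calculated as CC50/EC50. CC50 is the 50% cytotoxic concentration on Vero cells by sulforhodamine B, tested in triplicate from 0.1 to 1000 µg/mL. EC50 is the concentration protecting 50% of cells against HSV-1, with acyclovir as HSV-1 standard and drug-free cells as control.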

[17] = Cell cycle arrest in human 786-0 cells assessed as accumulation at G1 phase at 6.25 uM after 24 hrs by propidium iodide staining-based flow cytometry (Rvb=47.1+/-1%); type: functional; method in brief: as §2
786-0 [18] = assay: Induction of apoptosis in human 786-0 cells assessed as late apoptotic or necrotic cells at 25 uM after 24 hrs by 7-AAD staining based flow cytometry; type: functional; method in brief: as §3
786-0 [19] = assay: Induction of apoptosis in human 786-0 cells assessed as necrotic cells at 25 uM after 18 hrs by Annexin V/7-AAD staining based flow cytometry; type: functional; method in brief: as §3
[20] = Cytotoxicity against human 786-0 cells after 48 hrs by SRB assay; type: functional; conditions: 786-0, 48 h
Method in brief: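 Sulforhodamine B assay in RPMI 1640 with 5% FBS. Triplicate exposures to 0.25–250 µg/mL in DMSO/RPMI for 48 h at 37 °C under 5% CO2. T0 and treated plates were fixed with 50% TCA and absorbance read at 540 nm. Parameters: TGI is total growth inhibition; LC50 is the concentration killing 50% of cells. Doxorubicin served as control.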

786-0 [21] = assay: Induction of apoptosis in human 786-0 cells assessed as necrotic cells at 25 uM after 15 hrs by Annexin V/7-AAD staining based flow cytometry; type: functional; method in brief: as §3
[22] = Cell cycle arrest in human 786-0 cells assessed as accumulation at G2/M phase at 12.5 uM after 24 hrs by propidium iodide staining-based flow cytometry (Rvb=36.5+/-1.1%); type: functional; method in brief: as §2
[23] = Cell cycle arrest in human 786-0 cells assessed as accumulation at S phase at 6.25 uM after 24 hrs by propidium iodide staining-based flow cytometry (Rvb=12.6+/-0.7%); type: functional; method in brief: as §2

CN(C)c1ccc(-c2nc(C(=O)N/N=C3/NC(=O)CS3)cc3c2[nH]c2ccccc23)cc1
GI50 [1]: 0.48 µM | Activity [2]: 15.3% | CC50 at 48 h [3]: 1740 µM | Activity (786-0 [4]): 3.9% | Activity [5]: 2.3% | Activity [6]: 12.4% | Activity [7]: 37% | Activity [8]: 40.5% | GI50 [9]: 1.6 µM | Activity (786-0 [10]): 38.7% | EC50 (Human alphaherpesvirus 1): 96.8 µM | GI50 [11]: 2.93 µM | GI50 [12]: 1.44 µM | GI50 [13]: 5.04 µM | Activity (786-0 [14]): 34.7% | GI50 [15]: 1.27 µM | selectivity ratio [16]: 18 | Activity [17]: 48.7% | Activity (786-0 [18]): 36.6% | Activity (786-0 [19]): 34.4% | TGI [20]: 13 µM | CC50 ([20]; read-out: LC50 (the source's name)): 105 µM | Activity (786-0 [21]): 3.6% | Activity [22]: 31.8% | Activity [23]: 11.9%

Reference: ChEMBL document CHEMBL3877292, “Synthesis and evaluation of novel hybrids β-carboline-4-thiazolidinones as potential antitumor and antiviral agents” (Eur J Med Chem, 2016)
